Each block holds one compound with its values, some of them ahead of it. Calls of active or inactive are those of the source. The rule behind the calls is not given here.
Columns and labels:
[1] = test system: K562; test: Antiproliferative activity against human K562 cells after 72 hrs by MTT assay; type: functional, cell-based; details: K562, 72 h
Summary of the method: (§1)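 MTT viability read-out after 72 h continuous exposure to test compounds. Performed in triplicate and reported as IC50, means ± SD, n = 3.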

[2] = test system: H22; test: Antiproliferative activity against […] cells after 72 hrs by MTT assay; type: functional, cell-based; details: Mus musculus, H22, 72 h; summary of the method: as §1
[3] = test system: MDA-MB-231; test: Antiproliferative activity against human MDA-MB-231 cells after 72 hrs by MTT assay; type: functional, cell-based; details: MDA-MB-231, 72 h; summary of the method: as §1
[4] = Inhibition of porcine brain tubulin polymerization after 30 mins by spectrophotometric method; design: species or system Sus scrofa
[5] = test system: HepG2; test: Antiproliferative activity against human HepG2 cells after 72 hrs by MTT assay; type: functional, cell-based; details: HepG2, 72 h; summary of the method: as §1
[6] = test system: KB; test: Antiproliferative activity against human KB cells after 72 hrs by MTT assay; type: functional, cell-based; summary of the method: as §1
[7] = test system: HCT-8; test: Antiproliferative activity against human HCT8 cells after 72 hrs by MTT assay; type: functional, cell-based; details: HCT-8, 72 h; summary of the method: as §1
[8] = test system: L02; test: Cytotoxicity against human LO2 cells after 72 hrs by MTT assay; type: cell-based; details: L02, 72 h; summary of the method: as §1
[9] = test system: H22; test: Antitumor activity against […] cells xenografted in ICR mouse assessed as reduction in tumor weight at 30 mg/kg, iv qd for 21 consecutive days; type: functional; design: scale not given: the % may be the effect or the level left
Summary of the method: (§2)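 H22 cells inoculated subcutaneously into the right flank of mice. Dosing i.v. at 15 or 30 mg/kg per day, or paclitaxel 8 mg/kg every 2 days, for 21 days. Tumor size and body weight recorded every 2 days. Tumor weight compared with vehicle at day 21.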

[10] = test system: H22; test: Antitumor activity against […] cells xenografted in ICR mouse assessed as reduction in tumor weight at 15 mg/kg, iv qd for 21 consecutive days; type: functional; design: scale not given: the % may be the effect or the level left; summary of the method: as §2
[11] = species: Sus scrofa; test: Inhibition of [3H]colchicine binding to biotinylated porcine tubulin at 5 uM after 2 hrs by scintillation proximity assay
[12] = species: Sus scrofa; test: Inhibition of [3H]colchicine binding to biotinylated porcine tubulin at 1 uM after 2 hrs by scintillation proximity assay
[13] = test system: K562; test: Induction of apoptosis in human K562 cells assessed as late apoptotic cells at 10 nM after 48 hrs by Annexin V-APC/7-AAD staining based flow cytometry (reference value: 5.7%); type: functional
[14] = test system: K562; test: Induction of apoptosis in human K562 cells assessed as early apoptotic cells at 10 nM after 48 hrs by Annexin V-APC/7-AAD staining based flow cytometry (reference value: 5.7%); type: functional
[15] = test system: K562; test: Induction of mitochondrial membrane depolarization in human K562 cells at 5 nM after 48 hrs by JC-1 probe based flow cytometry (reference value: 0.6%); type: functional
Summary of the method: (§3)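 K562 cells treated at 0, 5, 10 or 20 nM for 48 h. Mitochondrial membrane potential measured with JC-1 probe and the percentage of cells with collapsed potential recorded.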

[16] = test system: K562; test: Induction of apoptosis in human K562 cells assessed as late apoptotic cells at 20 nM after 48 hrs by Annexin V-APC/7-AAD staining based flow cytometry (reference value: 5.7%); type: functional
[17] = test system: K562; test: Cell cycle arrest in human K562 cells assessed as accumulation at G2/M phase at 20 nM after 48 hrs by propidium iodide staining based flow cytometry; type: functional
Summary of the method: (§4)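 K562 cells treated at 5, 10 or 20 nM for 48 h. Stained with propidium iodide and DNA content analysed for the fraction in G2/M.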

[18] = test system: K562; test: Induction of apoptosis in human K562 cells assessed as early apoptotic cells at 5 nM after 48 hrs by Annexin V-APC/7-AAD staining based flow cytometry (reference value: 5.7%); type: functional
[19] = test system: K562; test: Induction of apoptosis in human K562 cells after 48 hrs by Annexin V-APC/7-AAD staining based flow cytometry; type: functional, cell-based
[20] = test system: K562; test: Induction of apoptosis in human K562 cells assessed as late apoptotic cells at 5 nM after 48 hrs by Annexin V-APC/7-AAD staining based flow cytometry (reference value: 5.7%); type: functional
[21] = test system: K562; test: Induction of mitochondrial membrane depolarization in human K562 cells at 20 nM after 48 hrs by JC-1 probe based flow cytometry (reference value: 0.6%); type: functional; summary of the method: as §3
[22] = test system: K562; test: Cell cycle arrest in human K562 cells assessed as accumulation at G2/M phase at 10 nM after 48 hrs by propidium iodide staining based flow cytometry; type: functional; summary of the method: as §4
[23] = test system: HUVEC; test: Antimigratory activity in HUVEC after 24 hrs by wound healing based phase contrast microscopy; type: functional, cell-based; details: Homo sapiens
Summary of the method: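 Confluent HUVEC monolayer scraped to make a wound. Cells exposed to test agent and migration into the scraped area followed over 24 h.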

[24] = test system: K562; test: Cell cycle arrest in human K562 cells assessed as accumulation at G2/M phase at 5 nM after 48 hrs by propidium iodide staining based flow cytometry; type: functional; summary of the method: as §4
[25] = test system: K562; test: Induction of apoptosis in human K562 cells assessed as early apoptotic cells at 20 nM after 48 hrs by Annexin V-APC/7-AAD staining based flow cytometry (reference value: 5.7%); type: functional
[26] = test system: HUVEC; test: Antivascular activity against HUVEC assessed as reduction in capillary like tube formation up to 20 nM after 6 hrs by inverted microscopic based matrigel method; type: functional, cell-based; details: Homo sapiens
Summary of the method: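 HUVECs seeded on matrigel to form capillary-like tubules, then exposed to 0, 5, 10 or 20 nM for 6 h. Disruption of tube networks scored.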

[27] = test system: Mus musculus; test: Toxicity in ICR mouse xenografted with […] cells assessed as decrease in body weight up to 30 mg/kg, iv qd for 21 consecutive days measured every 2 days; type: organism-based; details: in vivo, 48 h; summary of the method: as §2
[28] = test system: K562; test: Induction of mitochondrial membrane depolarization in human K562 cells at 10 nM after 48 hrs by JC-1 probe based flow cytometry (reference value: 0.6%); type: functional; summary of the method: as §3
[29] = test system: K562; test: Induction of microtubule network disruption in human K562 cells after 24 hrs by DAPI staining based immunofluorescence assay; type: functional, cell-based
Summary of the method: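 K562 cells exposed at 5, 10 or 20 nM for 24 h. Microtubule network visualized by immunofluorescence against untreated cells.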

[30] = test system: H22; test: Antitumor activity against […] cells xenografted in ICR mouse assessed as reduction in tumor weight at 8 mg/kg, iv per 2 days for 21 consecutive days; type: functional; design: scale not given: the % may be the effect or the level left; summary of the method: as §2
[31] = test system: Mus musculus; test: Toxicity in ICR mouse xenografted with […] cells assessed as decrease in body weight at 8 mg/kg, iv per 2 days for 21 consecutive days measured every 2 days; type: organism-based; details: in vivo, 48 h; summary of the method: as §2

- IC50 [1]: 20.5 µM
- IC50 [3]: 30.2 µM
- IC50 [4]: 10.6 µM
- IC50 [5]: 23.7 µM
- IC50 [6]: 25.1 µM
- IC50 [7]: 35.2 µM
Structure (SMILES): COc1ccc2c(c1O)COC(C)C2=O (centres undefined)
- IC50 [2]: 18.2 µM
- IC50 [8]: 22.2 µM

- IC50 [1]: 0.46 µM
- IC50 [3]: 0.9 µM
- IC50 [4]: 4.3 µM
- IC50 [6]: 0.87 µM
- IC50 [7]: 0.94 µM
Structure (SMILES): COc1ccc2c(c1O)COC[C@H]2c1cc(OC)c(OC)c(OC)c1
- IC50 [2]: 0.8 µM
- IC50 [8]: 0.9 µM

- IC50 [1]: 0.019 µM
- IC50 [3]: 0.028 µM
- IC50 [4]: 4.2 µM
- IC50 [5]: 0.026 µM
- IC50 [6]: 0.016 µM
- IC50 [7]: 0.025 µM
Structure (SMILES): COc1ccc2c(c1O)COC=C2c1cc(OC)c(OC)c(OC)c1
- IC50 [2]: 0.01 µM
- IC50 [8]: 0.138 µM

- IC50 [5]: > 10 µM
Structure (SMILES): COc1cc2c(cc1O)C(c1cc(OC)c(OC)c(OC)c1)=COC2

Structure (SMILES): COc1ccc(/C=C\c2cc(OC)c(OC)c(OC)c2)cc1O [COMBRETASTATIN A4]
- IC50 [1]: 0.015 µM
- IC50 [2]: 0.008 µM
- Activity [9]: 55.3%
- IC50 [3]: 0.015 µM
- IC50 [4]: 2.5 µM
- IC50 [6]: 0.012 µM
- IC50 [7]: 0.015 µM
- IC50 [8]: 0.095 µM
- Activity [10]: 44.8%

- IC50 [5]: > 10 µM
Structure (SMILES): COc1cc2c(cc1O)C(c1cc(OC)c(OC)c(OC)c1)COC2 (centres undefined)

- IC50 [1]: 0.008 µM
- inhibition [11]: 92.6%
- IC50 [3]: 0.011 µM
- IC50 [4]: 2.5 µM
- inhibition [12]: 79.4%
- IC50 [6]: 0.012 µM
- IC50 [7]: 0.012 µM
Structure (SMILES): COc1ccc2c(c1O)COC[C@@H]2c1cc(OC)c(OC)c(OC)c1
- IC50 [2]: 0.008 µM
- IC50 [8]: 0.058 µM

- IC50 [1]: 0.01 µM
- inhibition [11]: 89.6%
- IC50 [3]: 0.022 µM
- IC50 [4]: 3.1 µM
- inhibition [12]: 76.4%
- IC50 [5]: 0.015 µM
- IC50 [6]: 0.025 µM
- IC50 [7]: 0.03 µM
Structure (SMILES): COc1ccc2c(c1O)COCC2c1cc(OC)c(OC)c(OC)c1 (racemic)
- IC50 [2]: 0.011 µM
- Activity [13]: 29%
- Activity [14]: 29%
- Activity [9]: 62.3%
- Activity [15]: 12.7%
- Activity [16]: 54.1%
- Activity [17]: 22.4%
- Activity [18]: 13.7%
- Activity [19]: Dose-dependent effect
- Activity [20]: 13.7%
- Activity [21]: 55.1%
- Activity [22]: 19.5%
- Activity [23]: Dose-dependent effect
- Activity [24]: 17.5%
- Activity [25]: 54.1%
- Activity [26]: Active
- Activity [27]: Non-Toxic
- Activity [28]: 26.7%
- Activity [29]: Dose-dependent effect
- IC50 [8]: 0.095 µM
- Activity [10]: 46.5%

Structure (SMILES): CC(=O)O[C@H]1C(=O)[C@@]2(C)[C@H]([C@H](OC(=O)c3ccccc3)[C@]3(O)C[C@H](OC(=O)[C@H](O)[C@@H](NC(=O)c4ccccc4)c4ccccc4)C(C)=C1C3(C)C)[C@]1(OC(C)=O)CO[C@@H]1C[C@@H]2O [PACLITAXEL]
- Activity [30]: 72.1%
- Activity [31]: Toxic
